RORA inh – inhibitors of orphan receptor RORA, primary screen, cell-based, luminescence; hit rate 0.43% among 65,000; Nuclear receptor ROR-alpha (Homo sapiens), P35398; CHO-K1 Gal4-RORA LBD luciferase reporter; inhibition, % at 10 µM;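 active = inhibition above the mean of all tested compounds plus 3 SD, cut at about 52% in these data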;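 note: 0% = RORA-transfected cells with DMSO and 100% = mock-transfected cells lacking RORA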
Target sequence (P35398 whole entry, looked up, the tested form may be a part): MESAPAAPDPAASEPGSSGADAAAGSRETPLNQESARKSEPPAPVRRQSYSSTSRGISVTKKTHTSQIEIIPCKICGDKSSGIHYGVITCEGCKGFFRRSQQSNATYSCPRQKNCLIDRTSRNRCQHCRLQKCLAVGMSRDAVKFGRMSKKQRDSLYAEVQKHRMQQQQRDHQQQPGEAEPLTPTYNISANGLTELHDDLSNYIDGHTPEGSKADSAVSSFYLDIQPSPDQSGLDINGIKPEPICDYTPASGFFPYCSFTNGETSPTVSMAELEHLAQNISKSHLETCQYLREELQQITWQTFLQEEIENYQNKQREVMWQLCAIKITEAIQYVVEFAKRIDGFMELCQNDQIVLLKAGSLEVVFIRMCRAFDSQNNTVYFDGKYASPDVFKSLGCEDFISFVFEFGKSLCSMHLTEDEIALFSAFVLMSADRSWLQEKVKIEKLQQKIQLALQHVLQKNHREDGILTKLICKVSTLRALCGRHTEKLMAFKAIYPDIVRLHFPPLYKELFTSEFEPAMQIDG
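System: transiently transfected CHO-K1 cells, Gal4-DBD/human RORA-LBD fusion plus 5xGal4-luciferase reporter. Doses: one dose of 10 µM final. Timing: 20 h compound treatment, 37 °C. Measured by: luminescence. Evaluation: % inhibition of basal luciferase versus +RORA/-RORA DMSO controls. Benchmarks: mock-transfected cells as 100%, +RORA DMSO cells as 0%. Replicates: single test per compound.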
Numbers without * were called inactive. This excerpt belongs to a sample that is enriched for hits.

SMILES	RORA inh
COc1cccc(OC)c1C1=NCC(=O)Nc2c1oc1ccc(Br)cc21	62*
CC(C)C(=O)N1CCN(CCN=Cc2c(O)n(C)c(=O)n(C)c2=O)CC1	5
CCn1nc(-c2cccs2)nc2c(=O)n(C)c(=O)nc1-2	91*
CC1(C)CN=C(Nc2nc3ccccc3s2)S1	-54
O=C(c1cc2c(s1)-c1ccccc1OC2)N1CCC2(CC1)OCCO2	-54
O=C1CN=C(c2ccccc2)c2oc3ccc(Br)cc3c2N1	10
CCCNC(=O)N1C2CCC1CC(O)(c1cccnc1)C2 (centres undefined)	-13
Cc1cccc(NC2=NCCCS2)c1C	19
Cn1c2ccccc2c2c(C(=O)N3CCC4(CC3)OCCO4)cn(C3CCCCC3)c(=O)c21	0
CCC(=NC1CC1)c1c(O)n(-c2ccc(OC)cc2)c(=O)[nH]c1=O	3
COc1cc2nc(CN3CC=C(c4ccccc4)CC3)[nH]c(=O)c2cc1OC	80*
O=c1[nH]c2ccccc2n1CCCN1CCC(n2c(=O)[nH]c3cc(Cl)ccc32)CC1	14
Nc1ccc(S(=O)(=O)N2CC3CC(C2)c2cccc(=O)n2C3)cc1 (centres undefined)	-10
CN(C(=O)c1ccco1)C1(c2ccccc2Cl)CCCCC1=O (centres undefined)	7
COc1ccc2c(c1)c(C(=O)CN1CCN(C)CC1)c(C)n2Cc1ccccc1	-29
